Key:
Assay type in all cases: functional
[1] = test system: Mus musculus; experiment: Analgesic activity in Swiss mouse assessed as increase in reaction time at 20 mg/kg, po after 90 mins by Eddy's hot plate technique
Summary of the method: (§1)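 Swiss mice of either sex, 25–35 g, placed one at a time on a hot plate held at 55 °C. End point is paw licking or jumping, whichever comes first, with a 15 s cut-off to avoid paw injury. Reaction time is recorded and reported as percent increase in reaction time.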

[2] = test system: Escherichia coli; experiment: Antibacterial activity against Escherichia coli at 10 ug/ml by agar plate diffusion technique; settings: read-out: IZ
[3] = test system: Escherichia coli; experiment: Antibacterial activity against Escherichia coli at 20 ug/ml by agar plate diffusion technique; settings: read-out: IZ
[4] = test system: Rattus norvegicus; experiment: Antiinflammatory activity in Wistar Albino rat assessed as inhibition of carrageenan-induced paw oedema at 20 mg/kg after 3 hrs relative to control
Summary of the method: (§2)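 Wistar albino rats, 150–200 g, six per group, dosed orally with a 20 mg/kg suspension; control gets 0.1 ml 1% gum acacia. After 30 min, 0.1 ml 1% carrageenan in saline is injected subplantar into the right hind paw. Paw volume is read by plethysmograph at 0–4 h. Inhibition = 100(1 − Vtest/Vcontrol) on mean volume increase.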

[5] = test system: Candida albicans; experiment: Antifungal activity against Candida albicans at 20 ug/ml by paper disc method; settings: read-out: IZ
[6] = test system: Staphylococcus aureus; experiment: Antibacterial activity against Staphylococcus aureus at 10 ug/ml by agar plate diffusion technique; settings: read-out: IZ
[7] = test system: Pseudomonas aeruginosa; experiment: Antibacterial activity against Pseudomonas aeruginosa at 30 ug/ml by agar plate diffusion technique; settings: read-out: IZ
[8] = test system: Pseudomonas aeruginosa; experiment: Antibacterial activity against Pseudomonas aeruginosa at 20 ug/ml by agar plate diffusion technique; settings: read-out: IZ
[9] = test system: Bacillus subtilis; experiment: Antibacterial activity against Bacillus subtilis at 10 ug/ml by agar plate diffusion technique; settings: read-out: IZ
[10] = test system: Aspergillus niger; experiment: Antifungal activity against Aspergillus niger at 30 ug/ml by paper disc method; settings: read-out: IZ
[11] = test system: Bacillus subtilis; experiment: Antibacterial activity against Bacillus subtilis at 20 ug/ml by agar plate diffusion technique; settings: read-out: IZ
[12] = test system: Rattus norvegicus; experiment: Antiinflammatory activity in Wistar Albino rat assessed as inhibition of carrageenan-induced paw oedema at 20 mg/kg after 4 hrs relative to control; summary of the method: as §2
[13] = test system: Escherichia coli; experiment: Antibacterial activity against Escherichia coli at 30 ug/ml by agar plate diffusion technique; settings: read-out: IZ
[14] = test system: Mus musculus; experiment: Analgesic activity in Swiss mouse assessed as increase in reaction time at 20 mg/kg, po after 30 mins by Eddy's hot plate technique; summary of the method: as §1
[15] = test system: Candida albicans; experiment: Antifungal activity against Candida albicans at 30 ug/ml by paper disc method; settings: read-out: IZ
[16] = test system: Staphylococcus aureus; experiment: Antibacterial activity against Staphylococcus aureus at 30 ug/ml by agar plate diffusion technique; settings: read-out: IZ
[17] = test system: Aspergillus niger; experiment: Antifungal activity against Aspergillus niger at 10 ug/ml by paper disc method; settings: read-out: IZ
[18] = test system: Mus musculus; experiment: Analgesic activity in Swiss mouse assessed as increase in reaction time at 20 mg/kg, po after 60 mins by Eddy's hot plate technique; summary of the method: as §1
[19] = test system: Pseudomonas aeruginosa; experiment: Antibacterial activity against Pseudomonas aeruginosa at 10 ug/ml by agar plate diffusion technique; settings: read-out: IZ
[20] = test system: Rattus norvegicus; experiment: Antiinflammatory activity in Wistar Albino rat assessed as inhibition of carrageenan-induced paw oedema at 20 mg/kg after 2 hrs relative to control; summary of the method: as §2
[21] = test system: Staphylococcus aureus; experiment: Antibacterial activity against Staphylococcus aureus at 20 ug/ml by agar plate diffusion technique; settings: read-out: IZ
[22] = test system: Aspergillus niger; experiment: Antifungal activity against Aspergillus niger at 20 ug/ml by paper disc method; settings: read-out: IZ
[23] = test system: Bacillus subtilis; experiment: Antibacterial activity against Bacillus subtilis at 30 ug/ml by agar plate diffusion technique; settings: read-out: IZ
[24] = test system: Candida albicans; experiment: Antifungal activity against Candida albicans at 10 ug/ml by paper disc method; settings: read-out: IZ
[25] = test system: Rattus norvegicus; experiment: Antiinflammatory activity in Wistar Albino rat assessed as inhibition of carrageenan-induced paw oedema at 20 mg/kg after 1 hr relative to control; summary of the method: as §2

| Compound | Activity [1] | zone of inhibition at 10 µg/mL [2] | zone of inhibition at 20 µg/mL [3] | inhibition in vivo at 20 mg/kg [4] | zone of inhibition at 20 µg/mL [5] | zone of inhibition at 10 µg/mL [6] | zone of inhibition at 30 µg/mL [7] | zone of inhibition at 20 µg/mL [8] | zone of inhibition at 10 µg/mL [9] | zone of inhibition at 30 µg/mL [10] | zone of inhibition at 20 µg/mL [11] | inhibition in vivo at 20 mg/kg [12] | zone of inhibition at 30 µg/mL [13] | Activity [14] | zone of inhibition at 30 µg/mL [15] | zone of inhibition at 30 µg/mL [16] | zone of inhibition at 10 µg/mL [17] | Activity [18] | zone of inhibition at 10 µg/mL [19] | inhibition in vivo at 20 mg/kg [20] | other results |
| --- | --- | --- | --- | --- | --- | --- | --- | --- | --- | --- | --- | --- | --- | --- | --- | --- | --- | --- | --- | --- | --- |
| Cc1occc1-c1nnc2n1NC(c1cccn1C)S2 (stereo not given) | 21.96% | 4.11 mm | 7.19 mm | 21.5% | 8.06 mm | 4.42 mm | 13.2 mm | 7.9 mm | 4.52 mm | 13.7 mm | 7.48 mm | 22.4% | 12.1 mm | 7.55% | 13.2 mm | 11.2 mm | 4.93 mm | 16.8% | 4.36 mm | 18.9% | zone of inhibition at 20 µg/mL [21]: 6.23 mm; zone of inhibition at 20 µg/mL [22]: 8.08 mm; zone of inhibition at 30 µg/mL [23]: 11.4 mm; zone of inhibition at 10 µg/mL [24]: 4.5 mm; inhibition in vivo at 20 mg/kg [25]: 14.6% |
| COc1ccc(Cl)c(-c2nnc3sc(-c4ccnc(F)c4)nn23)c1 | 20.34% | 8.1 mm | 14.7 mm | 25.9% | 14.5 mm | 7.29 mm | 19.5 mm | 14.9 mm | 7.78 mm | 20.5 mm | 14.1 mm | 28.1% | 19.7 mm | 4.12% | 21.7 mm | 19.2 mm | 6.68 mm | 11.35% | 8.68 mm | 24.6% | zone of inhibition at 20 µg/mL [21]: 14.1 mm; zone of inhibition at 20 µg/mL [22]: 12.6 mm; zone of inhibition at 30 µg/mL [23]: 19.2 mm; zone of inhibition at 10 µg/mL [24]: 7.68 mm; inhibition in vivo at 20 mg/kg [25]: 18.5% |
| Cc1occc1-c1nnc2n1NC(c1ccco1)S2 (stereo not given) | 26.14% | 4.82 mm | 8.04 mm | 24.1% | 11 mm | 6.67 mm | 17.7 mm | 12.3 mm | 5.33 mm | 14.2 mm | 10.7 mm | 25.9% | 15.2 mm | 5.68% | 14.8 mm | 13.3 mm | 5.21 mm | 15.18% | 6.67 mm | 21.6% | zone of inhibition at 20 µg/mL [21]: 12.3 mm; zone of inhibition at 20 µg/mL [22]: 8.12 mm; zone of inhibition at 30 µg/mL [23]: 11.3 mm; zone of inhibition at 10 µg/mL [24]: 5.41 mm; inhibition in vivo at 20 mg/kg [25]: 16.4% |
